From ChEMBL document CHEMBL4373671, “Evaluation of anti-inflammatory activity and molecular docking study of new aza-bicyclic isoxazoline acylhydrazone derivatives” (2019)
Activity calls are given as the source filed them. No cut-off for these calls is given here.

Tests used:
[1] = tested on: Mus musculus; experiment: Antiinflammatory activity in Swiss mouse assessed as reduction in dextran-induced paw edema at 10 mg/kg, po treated 1 hr prior to dextran challenge and measured every 60 mins for 4 hrs by plethysmometer analysis; format: functional, organism-based
How it was run: (§1)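 Swiss mice were given an oral dose in saline + 5% DMSO 1 h before intraplantar 0.2% dextran (50 μL) into the right hind paw. Paw volume was measured by plethysmometer every 60 min up to 4 h, as the difference from the contralateral saline paw.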

[2] = tested on: Mus musculus; experiment: Antiinflammatory activity in Swiss mouse assessed as inhibition of bradykinin-induced paw edema at 0.5 mg/kg, po treated 1 hr prior to bradykinin challenge measured after 15 to 90 mins by plethysmometer analysis; format: functional, organism-based
How it was run: (§2)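 Mice were given captopril 5 mg kg–1 1 h before the bradykinin challenge to block kininases. Oral dosing (vehicle saline + 5% DMSO) preceded intraplantar bradykinin (10 nmol, 50 μL) into the right hind paw by 1 h. Plethysmometer readings at 15, 30, 60 and 90 min, relative to the contralateral paw.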

[3] = tested on: Mus musculus; experiment: Antiinflammatory activity against carrageenan-induced air pouch inflammatory Swiss mouse model assessed as TNF-alpha level in air pouch exudate at 15 mg/kg, po treated 1 hr prior to carrageenan administration and measured after 6 hrs by sandwich ELISA (reference value: 425.17 pg/ml); format: functional
[4] = tested on: Mus musculus; experiment: Antiinflammatory activity against carrageenan-induced air pouch inflammatory Swiss mouse model assessed as IL-1beta level in air pouch exudate at 15 mg/kg, po treated 1 hr prior to carrageenan administration and measured after 6 hrs by sandwich ELISA (reference value: 564.06 pg/ml); format: functional
[5] = tested on: Mus musculus; experiment: Antiinflammatory activity against carrageenan-induced air pouch inflammatory Swiss mouse model assessed as number of polymorphonuclear leucocytes in air pouch at 120 mg/kg, po treated for 1 hr prior to carrageenan administration and measured after 6 hrs (reference value: 13.76 +/- 0.55X10'6/ml); format: functional
[6] = tested on: Mus musculus; experiment: Antiinflammatory activity in Swiss mouse assessed as reduction in bradykinin-induced paw edema volume at 15 mg/kg, po treated 1 hr prior to bradykinin challenge measured after 15 to 30 mins by plethysmometer analysis; format: functional, organism-based; how it was run: as §2
[7] = tested on: Mus musculus; experiment: Antiinflammatory activity against carrageenan-induced air pouch inflammatory Swiss mouse model assessed as inhibition of PMNL cell migration in air pouch at 120 mg/kg, po treated 1 hr prior to carrageenan administration and measured after 6 hrs relative to control; format: functional
[8] = tested on: Mus musculus; experiment: Antiinflammatory activity against carrageenan-induced paw edema in Swiss mouse assessed as reduction in paw edema at 15 mg/kg, po administered 1 hr prior to carrageenan challenge and measured after 2 to 6 hrs by plethysmometric analysis; format: functional, organism-based
How it was run: (§3)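 Male Swiss mice (25–30 g, fasted 8 h), dosed orally in saline + 5% DMSO 1 h before 50 μL 1% carrageenan into the right hind paw. Paw volume read by plethysmometer before challenge and at 2, 4 and 6 h. Edema taken as the volume difference from the saline-injected contralateral paw. Two-way ANOVA with Tukey.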

[9] = tested on: Mus musculus; experiment: Antiinflammatory activity against carrageenan-induced air pouch inflammatory Swiss mouse model assessed as number of polymorphonuclear leucocytes in air pouch at 15 mg/kg, po treated for 1 hr prior to carrageenan administration and measured after 6 hrs (reference value: 13.76 +/- 0.55X10'6/ml); format: functional
[10] = tested on: Mus musculus; experiment: Antiinflammatory activity in Swiss mouse assessed as reduction in compound 48/80-induced paw edema at 15 mg/kg, po treated 1 hr prior to compound 48/80 challenge measured after 15 to 30 mins by plethysmometer analysis; format: functional, organism-based
[11] = tested on: Mus musculus; experiment: Antiinflammatory activity in Swiss mouse assessed as inhibition of 5-HT-induced paw edema at 15 mg/kg, po treated 1 hr prior to 5-HT challenge measured after 30 mins by plethysmometer analysis; format: functional, organism-based
How it was run: (§4)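 Male Swiss mice received 15 mg kg–1 p.o. (saline + 5% DMSO) 1 h before intraplantar 5-HT (100 μg in 50 μL) into the right hind paw. Plethysmometer readings at 15, 30, 60 and 90 min. Edema expressed as volume difference from the contralateral saline paw.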

[12] = tested on: Mus musculus; experiment: Antiinflammatory activity against carrageenan-induced air pouch inflammatory Swiss mouse model assessed as number of polymorphonuclear leucocytes in air pouch at 30 mg/kg, po treated for 1 hr prior to carrageenan administration and measured after 6 hrs (reference value: 13.76 +/- 0.55X10'6/ml); format: functional
[13] = tested on: Mus musculus; experiment: Antiinflammatory activity in Swiss mouse assessed as inhibition of acetic acid-induced increase in vascular permeability at 15 mg/kg, po treated 1 hr prior to acetic acid challenge and measured after 30 mins by Evans blue dye based assay; format: functional, organism-based
How it was run: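 Male Swiss mice received 15 mg kg–1 p.o. or vehicle (saline + 5% DMSO). After 1 h, under ketamine/xylazine (8:2 v/v, i.p.), 0.2 mL 1% Evans blue was given retro-orbitally, then 0.5 mL 1% acetic acid i.p. At 30 min the peritoneal cavity was washed with saline; exudate was centrifuged (2000 rpm, 10 min) and supernatant absorbance read at 610 nm.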

[14] = tested on: Mus musculus; experiment: Antiinflammatory activity in Swiss mouse assessed as reduction in BthTX-2-induced paw edema at 15 mg/kg, po treated 1 hr prior to BthTX-2 challenge measured after 15 to 45 mins by plethysmometer analysis; format: functional, organism-based
[15] = tested on: Mus musculus; experiment: Antiinflammatory activity in Swiss mouse assessed as inhibition of histamine-induced paw edema at 15 mg/kg, po treated 1 hr prior to histamine challenge measured after 15 mins by plethysmometer analysis; format: functional, organism-based
How it was run: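 Swiss mice were dosed at 15 mg kg–1 orally in saline + 5% DMSO 1 h before injection of histamine (100 μg, 50 μL) into the right hind paw. Paw volume was measured by plethysmometer at 15, 30, 60 and 90 min, relative to the contralateral saline paw.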

[16] = tested on: Mus musculus; experiment: Antiinflammatory activity against carrageenan-induced air pouch inflammatory Swiss mouse model assessed as inhibition of PMNL cell migration in air pouch at 15 mg/kg, po treated 1 hr prior to carrageenan administration and measured after 6 hrs relative to control; format: functional
[17] = tested on: Mus musculus; experiment: Antiinflammatory activity in Swiss mouse assessed as reduction in dextran-induced paw edema at 15 mg/kg, po treated 1 hr prior to dextran challenge and measured every 60 mins for 4 hrs by plethysmometer analysis; format: functional, organism-based; how it was run: as §1
[18] = tested on: Mus musculus; experiment: Antiinflammatory activity against carrageenan-induced air pouch inflammatory Swiss mouse model assessed as inhibition of PMNL cell migration in air pouch at 60 mg/kg, po treated 1 hr prior to carrageenan administration and measured after 6 hrs relative to control; format: functional
[19] = tested on: Mus musculus; experiment: Antiinflammatory activity against carrageenan-induced air pouch inflammatory Swiss mouse model assessed as inhibition of PMNL cell migration in air pouch at 30 mg/kg, po treated 1 hr prior to carrageenan administration and measured after 6 hrs relative to control; format: functional
[20] = tested on: Mus musculus; experiment: Antiinflammatory activity against carrageenan-induced air pouch inflammatory Swiss mouse model assessed as number of polymorphonuclear leucocytes in air pouch at 60 mg/kg, po treated for 1 hr prior to carrageenan administration and measured after 6 hrs (reference value: 13.76 +/- 0.55X10'6/ml); format: functional
[21] = tested on: Mus musculus; experiment: Antiinflammatory activity in Swiss mouse assessed as inhibition of 5-HT-induced paw edema assessed as reduction in paw volume at 15 mg/kg, po treated 1 hr prior to 5-HT challenge and measured after 15 to 90 mins by plethysmometer analysis; format: functional, organism-based; how it was run: as §4
[22] = tested on: Mus musculus; experiment: Antiinflammatory activity in Swiss mouse assessed as reduction in dextran-induced paw edema at 15 mg/kg, po treated 1 hr prior to dextran challenge and measured after 3 to 4 hrs by plethysmometer analysis; format: functional, organism-based; how it was run: as §1
[23] = tested on: Mus musculus; experiment: Antiinflammatory activity against carrageenan-induced air pouch inflammatory Swiss mouse model assessed as IL-1beta level in air pouch exudate at 10 mg/kg, po treated 1 hr prior to carrageenan administration and measured after 6 hrs by sandwich ELISA (reference value: 564.06 pg/ml); format: functional
[24] = tested on: Mus musculus; experiment: Antiinflammatory activity against carrageenan-induced air pouch inflammatory Swiss mouse model assessed as TNF-alpha level in air pouch exudate at 10 mg/kg, po treated 1 hr prior to carrageenan administration and measured after 6 hrs by sandwich ELISA (reference value: 425.17 pg/ml); format: functional
[25] = tested on: Mus musculus; experiment: Antiinflammatory activity against carrageenan-induced paw edema in Swiss mouse assessed as reduction in paw edema at 10 mg/kg, po administered 1 hr prior to carrageenan challenge and measured after 2 to 6 hrs by plethysmometer analysis; format: functional, organism-based; how it was run: as §3
[26] = tested on: Mus musculus; experiment: Antiinflammatory activity against carrageenan-induced air pouch inflammatory Swiss mouse model assessed as number of polymorphonuclear leucocytes in air pouch at 10 mg/kg, po treated for 1 hr prior to carrageenan administration and measured after 6 hrs (reference value: 13.76 +/- 0.55X10'6/ml); format: functional
[27] = tested on: Mus musculus; experiment: Antiinflammatory activity against carrageenan-induced air pouch inflammatory Swiss mouse model assessed as inhibition of PMNL cell migration in air pouch at 10 mg/kg, po treated 1 hr prior to carrageenan administration and measured after 6 hrs relative to control; format: functional

SMILES	Activity [3] [pg/mL]	Activity [4] [pg/mL]	Activity [5] [×10⁶ /ml]	Activity [6]	inhibition in vivo at 120 mg/kg [7] [%]	Activity [8]	Activity [9] [×10⁶ /ml]	inhibition [10]	Activity [12] [×10⁶ /ml]	inhibition [13]	Activity [14]	inhibition [15]	inhibition in vivo at 15 mg/kg [16] [%]	inhibition in vivo at 60 mg/kg [18] [%]	inhibition in vivo at 30 mg/kg [19] [%]	Activity [20] [×10⁶ /ml]	other results
CN1CCC(=C2c3ccccc3C=Cc3ccccc32)CC1	–	–	–	–	–	–	–	–	–	–	–	–	–	–	–	–	Activity [1]: Active
C[C@@H]1C[C@H]2[C@@H]3CCC4=CC(=O)C=C[C@]4(C)[C@@]3(F)[C@@H](O)C[C@]2(C)[C@@]1(O)C(=O)CO	–	–	–	–	–	–	–	–	–	–	–	–	–	–	–	–	inhibition [2]: Active
O=C(N/N=C\c1ccc(Cl)cc1)C1=NO[C@@H]2[C@H]1CCN2C(=O)c1ccc(Cl)cc1 (racemic)	271.6	323.11	6.1	Active	56	Active	3.33	Active	4.97	Active	Active	Active	76	57	64	5.94	inhibition [11]: Active; Activity [17]: Active
COc1ccc(/C=N\NC(=O)C2=NO[C@@H]3[C@H]2CCN3C(=O)c2ccc([N+](=O)[O-])cc2)cc1 (racemic)	305.88	358.28	12.72	Active	8	Active	4.6	Active	6.72	Active	Active	Active	67	35	51	8.98	inhibition [21]: Active; Activity [22]: Active
COc1ccc2c(c1)c(CC(=O)O)c(C)n2C(=O)c1ccc(Cl)cc1 [INDOMETHACIN]	–	–	–	–	–	–	–	–	–	–	–	–	–	–	–	–	Activity [23]: <=329.81 pg/ml; Activity [24]: 458.97 pg/mL; Activity [25]: Active; Activity [26]: 4.84 ×10⁶ /ml; inhibition in vivo at 10 mg/kg [27]: 65%
